Assay outcomes from PubChem BioAssay.
TAAR1 antag: antagonists of human TAAR1; CHO RD-HGA16 TAAR1, Fluo-8 calcium fluorescence, antagonist; inhibition, % at 3 µM; 360,000 compounds, 1.5% hits; AID 624466;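 active means inhibition above a per-plate cutoff, the mean inhibition of test compounds on that plate plus 3 SD, cut at about 49% in these data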;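 further: 0% = DMSO plus EC80 beta-PEA response and 100% = DMSO alone without agonist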
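Material: CHO RD-HGA16 cells bearing hTAAR1; compound dosing: one-point dosing, 3 µM nominal final; schedule: dye loading 75 min at 37 °C, then 30 min room temperature; measured by: calcium fluorescence with Fluo-8; control set: vehicle and agonist controls; replication: n of 1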
TAAR1 ag: human TAAR1 agonism. CHO RD-HGA16 TAAR1, Fluo-8 calcium fluorescence; vehicle wells 0%, saturating PEA agonist 100%. 360,000 compounds, 0.99% hits. AID 624467. activation, % at 3 µM;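 active means activation above the mean activation of all test compounds in the run plus 3 SD, cut at about 38% in these data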
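Test system: RD-HGA16 (CHO) cells co-expressing Gα16 and hTAAR1; dosing: one-point dosing at 3 µM (nominal); timing: 17-24 h seeding, 75 min 37 °C dye, 30 min RT; signal: kinetic Fluo-8 calcium fluorescence; read-out basis: % activation relative to PEA EC100 response; controls: DMSO and PEA EC100; replicates: n 1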
OXTR agonist: agonists of human oxytocin receptor. AID 2435. CHO-OTR cells, Fluo-8 calcium fluorescence; normalized: DMSO 0%, oxytocin 100%. activation, % at 3 µM. 320,000 compounds, 0.32% hits;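 active means activation above the mean of all tested compounds plus 3 SD, cutoff set per screening run, cut at about 20% in these data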;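 further: peak over basal fluorescence ratio from a 100 s FLIPR kinetic read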
V1aR counter: V1a receptor agonism, counter-screen for OXTR agonists. P37288. CHO-V1R cells, Fluo-8 calcium fluorescence, agonist mode; 0% DMSO, 100% 3 nM vasopressin. activation, % at 3 µM. 320,000 compounds, 0.25% hits. AID 2797;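 active means activation above the mean activation of all tested compounds plus 3 SD, per screening run, cut at about 20% in these data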;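 further: signal is peak over basal fluorescence ratio across a 100 second FLIPR read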
Target sequence (P37288 whole entry, looked up): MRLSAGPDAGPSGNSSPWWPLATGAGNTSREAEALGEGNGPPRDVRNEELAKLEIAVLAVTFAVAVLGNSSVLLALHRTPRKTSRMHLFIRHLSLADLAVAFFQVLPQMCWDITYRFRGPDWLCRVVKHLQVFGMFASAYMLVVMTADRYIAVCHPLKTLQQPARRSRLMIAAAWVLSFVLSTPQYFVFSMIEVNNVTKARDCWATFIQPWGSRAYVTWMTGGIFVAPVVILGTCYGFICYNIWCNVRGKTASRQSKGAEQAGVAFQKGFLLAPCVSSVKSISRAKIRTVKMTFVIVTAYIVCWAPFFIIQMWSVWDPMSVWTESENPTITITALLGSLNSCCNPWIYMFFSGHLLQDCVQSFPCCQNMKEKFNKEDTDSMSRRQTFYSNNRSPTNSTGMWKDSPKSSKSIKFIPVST
OXTR potentiator: potentiators of human oxytocin receptor; CHO-OTR cells, Fluo-8 calcium fluorescence, potentiator mode; 0% = oxytocin EC15, 100% = EC100; P30559; 320,000 compounds, 0.061% hits; AID 2445; activation, % at 3 µM;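 active means activation above that plate's cutoff, the mean activation of tested compounds plus 3 SD, cut at about 6.6% in these data, passing the limit was not always enough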;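 further: 100% uses oxytocin at 75 nM as the full agonist control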
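Assay system: CHO cell line stably expressing human OTR | Also added: Oxytocin at about EC15, sub-maximal agonist stimulus | Times: Compound 6 min at room temperature before oxytocin, 100 s read | Measured by: Fluo-8 intracellular calcium fluorescence, ex 470-495, em 515-575 nm | Controls: EC15 oxytocin alone as 0%, 75 nM oxytocin as 100%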
TAAR1 ag conf: human TAAR1 agonism, confirmed. AID 651783. 2,400 compounds, 82% hits. shares compounds with TAAR1 ag. activation, % at 3 µM. CHO RD-HGA16 TAAR1, Fluo-8 calcium fluorescence; scaled: DMSO 0%, maximal phenethylamine 100%;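 active means activation above a cutoff set at the run's mean compound activation plus 3 SD, cut at about 39% in these data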
Ga16 nonsel ag: nonselective agonism, TAAR1 counter-screen | shares compounds with TAAR1 ag | CHO-Ga16 parental, Fluo-8 calcium fluorescence; normalized to maximal ATP response, DMSO zero | activation, % at 3 µM | 2,400 compounds, 50% hits | AID 651787;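 active means activation above the run cutoff, the mean activation over all tested wells plus 3 SD, cut at about 12% in these data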;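 further: 0% = DMSO wells and 100% = maximal ATP response on the peak over basal ratio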
TAAR1 desens: counter-screen for human TAAR1 agonists: agonists that desensitize TAAR1 | inhibition, % at 3 µM | 2,400 compounds, 46% hits | CHO RD-HGA16 hTAAR1, Fluo-8 calcium, beta-PEA response inhibition | shares compounds with TAAR1 ag;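 active means inhibition above the run cutoff, the mean inhibition of all test compounds plus 3 SD, cut at about 49% in these data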;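 further: beta-PEA stimulus applied at its EC80; loss of beta-PEA calcium signal after compound pretreatment read as receptor desensitization; 0% = DMSO with beta-PEA at EC80 and 100% = DMSO alone without agonist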
Ga16 antag count: nonselective Ga16 antagonist in TAAR1 agonist counter-screen; shares compounds with TAAR1 ag; CHO-Ga16 ATP-induced calcium, Fluo-8 fluorescence; inhibition, % at 3 µM; 2,400 compounds, 39% hits;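 active means inhibition above the plate's mean compound inhibition plus 3 SD, computed per plate, cut at about 22% in these data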;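 further: 0% = EC80 ATP with DMSO and 100% = DMSO wells without ATP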
* hit, by the source's call; nt = no result given; ! = a repeat was not active. An excerpt weighted towards active compounds, which were near 2.3% of everything screened.

SMILES	TAAR1 antag	TAAR1 ag	OXTR agonist	V1aR counter	OXTR potentiator	TAAR1 ag conf	Ga16 nonsel ag	TAAR1 desens	Ga16 antag count
CN(Cc1ccccc1)C(=O)c1[nH]c(C(F)(F)F)nc1-c1ccccc1	7	0	nt	nt	nt	nt	nt	nt	nt
CCCCc1c(-c2ccccc2OC)ncn1CCc1ccccc1	34	61*	nt	nt	nt	77*	12*	66*	27*
CCC(C)C(CO)NCCCn1cnc2c(SC)ncnc21 (stereo unspecified)	-6	0	nt	nt	nt	nt	nt	nt	nt
COc1ccc(C(=O)CN2C(=O)NC3(CCc4ccccc43)C2=O)cc1 (stereo unspecified)	0	8	0	0	-12	nt	nt	nt	nt
OC(c1ccccc1)(c1ccccc1)C1CCN(CCCOc2cc(F)cc(F)c2)CC1	33	49*	nt	nt	nt	35	32*	49*	46*
C/C(=C\C=C(C#N)C#N)c1cc(C#N)c(N)o1	37	99*	nt	nt	nt	30	33*	27	25*
COc1cccc(Nc2nc(C(N)C(C)C)cs2)n1 (stereo unspecified)	-16	19	nt	nt	nt	nt	nt	nt	nt
Cc1cccc(NC(=O)c2cccc(NC(=O)c3ccco3)c2)c1	22	8	nt	nt	nt	nt	nt	nt	nt
NC(c1ccccc1)c1csc(Nc2ccccn2)n1 (stereo unspecified)	23	9	nt	nt	nt	nt	nt	nt	nt
Cc1ccc(-c2nc3ccccc3n2C(C(=O)NC(C)(C)C)C2CC2)cc1 (stereo unspecified)	-9	0	nt	nt	nt	nt	nt	nt	nt
CC(c1cccs1)N(C)Cc1nc(CCc2ccccc2)no1 (stereo unspecified)	-17	1	-2	-1	-7	nt	nt	nt	nt
CC(=O)c1ccc(N2CCN(C(=O)CCCn3c(=O)[nH]c4ccsc4c3=O)CC2)cc1	17	2	1	1	-6	nt	nt	nt	nt
CC(C)(C)c1ccc(C(=O)NC(=S)NNC(=O)c2cccs2)cc1	105*	174*	101*	93*	-11	159*	129*	107*	102*
O=C(COC(=O)Cc1cccc(F)c1)NC(=O)NC1CCCCC1	12	2	nt	nt	nt	nt	nt	nt	nt
CCOc1ccc(NC(=O)CN2C(=O)NC(C)(c3ccc(OC(F)F)cc3)C2=O)cc1 (stereo unspecified)	63*	99*	43*	43*	-17	125*	82*	97*	58*
CN(CC(=O)NCc1ccccc1)CC(=O)Nc1ccc(Cl)c(C(F)(F)F)c1	-5	73*	23*	21*	-10	82*	25*	60*	34*
CC(=O)C1=C(C)N(CC(C)C)C(=S)NC1c1cccc(Cl)c1 (stereo unspecified)	19	-3	nt	nt	nt	nt	nt	nt	nt
Cc1cc(C)c(OCCCNCc2ccccc2)c(Br)c1	2	16	12	8	-8	nt	nt	nt	nt
Cc1ccccc1NC(=O)CC1SC(=O)N(c2ccccc2)C1=O (stereo unspecified)	-7	50*	0	1	-12	17	2	14	11
CCCc1c(Cc2cccc(F)c2)ncn1CCc1ccccc1OC	35	50*	nt	nt	nt	79*	14*	61*	20
CCCCc1cc(O)c(CCCC)c(O)c1	102*	113*	86*	81*	-25	130*	95*	106*	92*
CCCOC(=O)C1NC(=O)N2C(C(=O)OCCC)C(C)(C)S[C@H]12 (stereo partly specified)	4	8	0	2	6	nt	nt	nt	nt
CCOc1ccc(Br)cc1CC(=O)O	-1	5	-1	0	-8	nt	nt	nt	nt
O=C(NC(=S)NNC(=O)c1cccs1)c1ccccc1	28	37	1	2	-8	nt	nt	nt	nt
CCCOc1ccc(C(=O)NNC(=S)NC(=O)c2ccccc2[N+](=O)[O-])cc1	26	79*	2	5	-4	28	28*	16	27*
SMILES	TAAR1 antag	TAAR1 ag	OXTR agonist	V1aR counter	OXTR potentiator	TAAR1 ag conf	Ga16 nonsel ag	TAAR1 desens	Ga16 antag count
CC(C)=C1C2CCC1C(C(=O)NCCc1ccccc1)C2C(=O)O (stereo unspecified)	88*	62*	-2	-1	-8	80*	4	90*	4
CCOC(=O)C1CCCN(C(=O)Cc2ccc(C)cc2)C1 (stereo unspecified)	10	5	-2	0	-11	nt	nt	nt	nt
Cc1ccc(CNC(=O)C(=O)Nc2nccs2)cc1	7	-1	-1	0	2	nt	nt	nt	nt
O=C1N(Cc2ccccc2)c2ccc(Cl)cc2C12OCCO2	-3	2	-2	-1	-12	nt	nt	nt	nt
O=S(=O)(Nc1ccc(-c2ccc3nncn3n2)cc1)c1cccs1	-17	5	2	1	2	nt	nt	nt	nt
Cc1ccc(S(=O)(=O)NC(=O)NCCc2ccccc2)cc1	18	71*	0	0	0	81*	0	37	13
CCn1c(C)nc2cc(C(=O)NNC(=S)Nc3ccc(Cl)cc3)ccc21	2	54*	0	0	0	61*	4	33	9
CC(C)CNc1ncnc2c1ncn2[C@H]1CN(Cc2ccc(Cl)cc2)C[C@@H](CO)O1	5	0	nt	nt	nt	nt	nt	nt	nt
CC1(C)C[C@H](O)[C@]2(CO)[C@H](O)C[C@]3(C)C(=CCC4[C@@]5(C)CC[C@H](O)C(C)(C)C5CC[C@]43C)[C@@H]2C1 (stereo partly specified)	36	51*	1	1	-1	33	8	32	21
CCCOc1ccc(C(=O)NNC(=S)NC(=O)c2cc(-c3ccccc3)nc3ccccc23)cc1	22	55*	0	1	-14	83*	72*	77*	74*
Cc1cc(N(C)C)nc(Nc2ccccc2)n1	87*	92*	0	0	-2	108*	1	99*	1
Cc1onc(-c2ccccc2)c1C(=O)NNC(=S)NC(=O)c1ccc2c(c1)OCO2	46	89*	27*	53*	-19	95*	81*	52*	38*
Cc1ccc(Cn2nnc(C(=O)Nc3cccc(C)c3C)c2N)cc1	81*	118*	38*	38*	-10	123*	85*	87*	59*
Cn1cc(CN2CCC(C(=O)NC(c3ccc(F)cc3)c3ccc4ccccc4n3)CC2)c2ccccc21 (stereo unspecified)	52*	53*	nt	nt	nt	-4	32*	104*	52*
COc1ccc(N=Nc2ccc(O)c3ncccc23)cc1	46	10	1	0	-15	nt	nt	nt	nt
